According to ChEMBL document CHEMBL1143648, “3-[Substituted]-5-(5-pyridin-2-yl-2H-tetrazol-2-yl)benzonitriles: identification of highly potent and selective metabotropic glutamate subtype 5 receptor antagonists” (Bioorg Med Chem Lett, 2005):

Assays:
[1] = molecular target: T1, Metabotropic glutamate receptor 5 (Rattus norvegicus, UniProt P31424); experiment: In vitro functional activity measured by changes in cytosolic [Ca2+] concentrations against rat metabotropic glutamate receptor 5
How it was run: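 A cell-based, high-throughput functional assay followed changes in cytosolic Ca2+ concentration by fluorescence detection.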

[2] = molecular target: T1, Metabotropic glutamate receptor 5; experiment: Ability to displace [3H]3-methoxy-5-(pyridin-2-ylethynyl)pyridine from binding to metabotropic glutamate receptor 5 in rat cortical membranes; type: cell membranes
[3] = Oral bioavailability in rat (dose 10 mg/kg p.o.); type: ADME, organism-based; details: in vivo
How it was run: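 Rat pharmacokinetics compared oral dosing at 10 mg/kg (n = 3 Sprague–Dawley rats/group) with intravenous dosing at 2 mg/kg (n = 2 rats/group).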

[4] = Maximum concentration in rat upon oral administration at a dose of 10 mg/kg; n = 3; type: ADME, organism-based; set-up: dose 10 mg/kg, route oral; details: in vivo
How it was run: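 Sprague–Dawley rats (n = 3 per group) were given 10 mg/kg orally for pharmacokinetic profiling.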

[5] = Volume of distribution in rat upon intravenous administration at a dose of 2 mg/kg; n = 2; type: ADME, organism-based; set-up: dose 2 mg/kg, route intravenous; details: in vivo
How it was run: (§1)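 Sprague–Dawley rats (n = 2 per group) were given 2 mg/kg by the intravenous route for pharmacokinetic profiling.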

[6] = Half life in rat upon intravenous administration at a dose of 2 mg/kg; n = 2; type: ADME, organism-based; set-up: dose 2 mg/kg, route intravenous; details: in vivo; how it was run: as §1
[7] = Clearance in rat upon intravenous administration at a dose of 2 mg/kg; n = 2; type: ADME, organism-based; set-up: dose 2 mg/kg, route intravenous; details: plasma, read-out: Clp; how it was run: as §1
[8] = species: Rattus norvegicus; experiment: Ratio of compound levels in brain to that of plasma level was determined; type: functional
How it was run: (§2)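 Sprague–Dawley rats were dosed intraperitoneally at 10 or 3 mg/kg. Drug levels (µM) in brain and plasma were measured 1 h after dosing, and brain/plasma was expressed as a percentage.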

[9] = tested on: Rattus norvegicus; experiment: Brain penetration measured by compound levels in plasma at a dose of 3 mg/kg upon intraperitoneal after 1 hr; type: functional, organism-based; set-up: dose 3 mg/kg; how it was run: as §2
[10] = tested on: Rattus norvegicus; experiment: Effective dose for maximum occupancy in rat upon intraperitoneal administration measured 1 hr post administration; n = 5 - 6; type: functional
How it was run: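 Receptor occupancy was measured in Sprague–Dawley rats (n = 5–6 per group) 1 h after intraperitoneal dosing. ED50 is given in mg/kg ip.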

[11] = tested on: Rattus norvegicus; experiment: Brain penetration measured by compound levels in brain at a dose of 3 mg/kg upon intraperitoneal after 1 hr; type: functional; how it was run: as §2
[12] = tested on: Rattus norvegicus; experiment: Effective dose for maximum occupancy in rat upon oral administration measured 30 min post administration; n = 6 - 7
[13] = tested on: Rattus norvegicus; experiment: Brain penetration measured by compound levels in brain at a dose of 10 mg/kg upon intraperitoneal after 1 hr; type: functional; how it was run: as §2
[14] = tested on: Rattus norvegicus; experiment: Brain penetration measured by compound levels in plasma at a dose of 10 mg/kg upon intraperitoneal after 1 hr; type: functional, organism-based; set-up: dose 10 mg/kg; how it was run: as §2

T1 sequence (P31424 whole entry): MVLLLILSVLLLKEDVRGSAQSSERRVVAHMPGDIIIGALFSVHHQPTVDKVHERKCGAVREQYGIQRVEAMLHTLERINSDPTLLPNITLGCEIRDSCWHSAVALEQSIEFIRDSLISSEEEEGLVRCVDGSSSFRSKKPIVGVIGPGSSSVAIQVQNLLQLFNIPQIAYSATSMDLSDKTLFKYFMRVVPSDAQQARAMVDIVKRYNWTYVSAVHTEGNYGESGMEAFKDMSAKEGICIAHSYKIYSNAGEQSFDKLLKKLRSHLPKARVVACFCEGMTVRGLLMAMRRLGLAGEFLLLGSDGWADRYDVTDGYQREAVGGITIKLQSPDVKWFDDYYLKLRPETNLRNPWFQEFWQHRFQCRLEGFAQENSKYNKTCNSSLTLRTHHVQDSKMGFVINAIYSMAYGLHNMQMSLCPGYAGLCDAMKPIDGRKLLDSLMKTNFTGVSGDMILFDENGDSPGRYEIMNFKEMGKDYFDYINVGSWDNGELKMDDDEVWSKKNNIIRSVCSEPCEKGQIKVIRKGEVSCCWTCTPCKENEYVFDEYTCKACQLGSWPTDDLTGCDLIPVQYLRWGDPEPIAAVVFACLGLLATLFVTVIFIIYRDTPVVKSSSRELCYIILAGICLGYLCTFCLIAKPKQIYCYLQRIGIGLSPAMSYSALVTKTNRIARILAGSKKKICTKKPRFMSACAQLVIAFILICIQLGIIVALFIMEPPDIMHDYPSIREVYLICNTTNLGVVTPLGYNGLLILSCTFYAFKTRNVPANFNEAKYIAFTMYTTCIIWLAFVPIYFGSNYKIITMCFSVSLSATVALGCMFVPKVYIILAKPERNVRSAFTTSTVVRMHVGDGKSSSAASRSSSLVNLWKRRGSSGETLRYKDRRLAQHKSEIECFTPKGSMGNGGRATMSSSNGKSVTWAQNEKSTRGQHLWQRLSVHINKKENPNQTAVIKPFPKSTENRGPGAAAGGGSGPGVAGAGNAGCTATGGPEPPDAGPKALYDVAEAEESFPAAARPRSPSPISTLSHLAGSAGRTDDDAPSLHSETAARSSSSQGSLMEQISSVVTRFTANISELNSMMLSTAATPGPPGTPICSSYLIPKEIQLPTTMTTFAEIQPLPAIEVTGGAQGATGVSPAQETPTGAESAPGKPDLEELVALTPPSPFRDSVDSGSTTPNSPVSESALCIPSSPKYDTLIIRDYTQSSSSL

IC50 [1] [nM]	Ki [2] [nM]	SMILES	further results
42	42	N#Cc1cc(-n2nnc(-c3ccccn3)n2)cc([N+](=O)[O-])c1	–
975	271	N#Cc1cc(OCC2CC2)cc(-n2nnc(-c3ccccn3)n2)c1	–
7	26	N#Cc1cc(Cl)cc(-n2nnc(-c3ccccn3)n2)c1	–
6	7	Cc1cc(C#N)cc(-n2nnc(-c3ccccn3)n2)c1	bioavailability [3]: 15%; Cmax [4]: 800 nM; Vd [5]: 1.4 L/kg; half-life [6]: 0.4 h; clearance [7]: 50 mL/min/kg
722	> 600	N#Cc1cc(-n2nnc(-c3ccccn3)n2)ccc1Cl	–
562	318	N#Cc1cc(O)cc(-n2nnc(-c3ccccn3)n2)c1	–
34	18	N#Cc1cc(C#N)cc(-n2nnc(-c3ccccn3)n2)c1	–
308	95	N#Cc1cc(N)cc(-n2nnc(-c3ccccn3)n2)c1	–
73	–	N#Cc1cccc(-n2nnc(-c3ccccn3)n2)c1	Brain levels [13]: 15 µM; Brain/Plasma [8]: 150%; Plasma levels [14]: 10 µM; bioavailability [3]: 100%; Vd [5]: 5 L/kg; half-life [6]: 6.9 h; Occ ED50 [10]: 3 mg/kg; clearance [7]: 33 mL/min/kg; Occ ED50 [12]: 3 mg/kg
10	6	COc1cc(C#N)cc(-n2nnc(-c3ccccn3)n2)c1	–

Second part, the compound before the results:

SMILES	IC50 [1] [nM]	Ki [2] [nM]	further results
N#Cc1ccc(Cl)c(-n2nnc(-c3ccccn3)n2)c1	334	> 600	–
c1ccc(-c2nnn(-c3cccc(-c4cccnc4)c3)n2)nc1	63	69	–
N#Cc1cc(Oc2cccnc2)cc(-n2nnc(-c3ccccn3)n2)c1	15	16	–
N#Cc1cc(F)cc(-n2nnc(-c3ccccn3)n2)c1	–	–	Brain/Plasma [8]: 90%; Plasma levels [9]: 2.7 µM; half-life [6]: 2.9 h; Occ ED50 [10]: 1.3 mg/kg; Brain levels [11]: 2.4 µM; Occ ED50 [12]: 3.6 mg/kg
Clc1cccc(-n2nnc(-c3ccccn3)n2)c1Cl	1270	> 600	–
N#Cc1cc(F)cc(-n2ccc(-c3ccccn3)c2)c1	3	5	–
N#Cc1cc(OCc2ccccc2)cc(-n2nnc(-c3ccccn3)n2)c1	> 1000	> 600	–
N#Cc1cc(F)cc(-n2nnc(-c3ncc[nH]3)n2)c1	47	–	–
N#Cc1cccc(-n2ccc(-c3ccccn3)c2)c1	190	> 600	–
N#Cc1cccc(-n2nnc(-c3ncc[nH]3)n2)c1	77	–	–
